In this experiment the target is T1, 5'-nucleotidase (Rattus norvegicus, UniProt P21588).
T1 sequence (P21588 whole entry): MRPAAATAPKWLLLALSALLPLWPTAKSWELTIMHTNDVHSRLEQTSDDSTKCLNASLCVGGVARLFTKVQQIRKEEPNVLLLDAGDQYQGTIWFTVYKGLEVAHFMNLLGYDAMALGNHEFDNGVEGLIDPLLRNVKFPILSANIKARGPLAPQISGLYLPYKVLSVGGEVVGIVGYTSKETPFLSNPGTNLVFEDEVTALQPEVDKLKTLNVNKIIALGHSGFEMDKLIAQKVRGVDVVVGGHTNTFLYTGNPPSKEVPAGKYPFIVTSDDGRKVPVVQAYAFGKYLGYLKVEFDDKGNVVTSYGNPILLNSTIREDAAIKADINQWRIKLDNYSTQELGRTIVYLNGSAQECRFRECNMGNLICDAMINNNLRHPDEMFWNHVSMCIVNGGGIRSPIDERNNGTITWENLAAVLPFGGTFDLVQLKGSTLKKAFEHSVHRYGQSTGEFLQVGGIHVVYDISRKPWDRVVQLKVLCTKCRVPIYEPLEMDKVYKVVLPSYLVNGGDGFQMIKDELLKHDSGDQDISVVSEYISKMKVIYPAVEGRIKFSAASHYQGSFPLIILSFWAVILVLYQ
Description: Inhibition of rat recombinant ecto-5'-nucleotidase using [3H]AMP substrate. Put shortly: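 Purified recombinant rat enzyme in a radioactive assay with [3H]AMP as substrate at 5 μM (near Km). Compounds were screened first at 100 and 10 μM. Full concentration–response curves were run for potent compounds to obtain IC50. Inhibition mechanism: 10 substrate concentrations at three inhibitor concentrations, with velocity normalized to Vmax without inhibitor.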

As to `COc1cccc2cc(C(=O)Nc3ccc(S(N)(=O)=O)cc3)c(=O)oc12`, the IC50 turned out to be 16.6 µM.

`CCOc1ccc(C(=O)NC(=S)Nc2ccc(S(N)(=O)=O)cc2)cc1Cl`: the IC50 turned out to be 46.5 µM.

With `NS(=O)(=O)c1ccc(N/N=C/c2cccc(Oc3ccccc3)c2)c([N+](=O)[O-])c1`, the IC50 amounted to 3.99 µM.

Regarding `Cc1c(NC(=O)c2ccc3c(c2)NC(=O)CO3)c(=O)n(-c2ccccc2)n1C`, the concentration for half-maximal inhibition (IC50) was found to be 50.9 µM.

In the case of `Cc1oc(-c2ccc(Cl)cc2)cc1C(=O)Nc1ccc(S(N)(=O)=O)cc1`, the IC50 is 45.1 µM.

Consider `O=C(NC(=S)Nc1ccc(S(=O)(=O)c2ccc(NC(=S)NC(=O)c3ccccc3)cc2)cc1)c1ccccc1`, for which the IC50 worked out at 7.1 µM.

As to `NS(=O)(=O)c1ccc(N/N=C/c2cccc(O)c2)c([N+](=O)[O-])c1`, the IC50 stood at 18.4 µM.

For the molecule `NS(=O)(=O)c1ccc(NC(=O)c2cc3cc(Cl)cc(Cl)c3oc2=O)cc1`, the IC50 amounted to 74.8 µM.

For `NS(=O)(=O)c1ccc(N/N=C/c2ccc(O)cc2)c([N+](=O)[O-])c1`, the IC50 is 8.03 µM.

For the molecule `NS(=O)(=O)c1ccc(N/N=C/c2c(O)ccc3ccccc23)c([N+](=O)[O-])c1`, the IC50 is 6.54 µM.

`NS(=O)(=O)c1cc(Cl)c(NC(=O)c2c(O)[nH]c3ccccc3c2=O)c(Cl)c1`: the concentration for half-maximal inhibition (IC50) was determined as 15.5 µM.

Regarding `NS(=O)(=O)c1ccc(N/N=C/c2ccccc2O)c([N+](=O)[O-])c1`, the IC50 amounted to 9.46 µM.
